Laboratory results from publication PMC3215888 (Cancer Chemotherapy and Pharmacology, 2011).
Where two headings read alike, the source gives them in different places.

How the values were obtained:
[1] = system: TC-32 Ewing sarcoma cell line; test: DIMSCAN in vitro testing, 96 h; assay type: cell-based; settings: for IC50: Homo sapiens, TC-32, 96 h
Summary of the method: (§1)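 Neuroblastoma and Ewing sarcoma lines, STR-verified and maintained as in the originators' reports. Exposed for 96 h to test compound (DMSO stock diluted in medium) at 1 nM–10 μM. Viable cells quantified by fluorescein diacetate fluorescence with DIMSCAN digital image microscopy. Absolute IC50 = concentration giving 50% growth inhibition vs controls. Relative IC50 = concentration giving 50% of the maximum inhibitory effect.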

[2] = system: TC-71 Ewing sarcoma cell line; test: DIMSCAN in vitro testing, 96 h; assay type: cell-based; settings: for IC50: TC-71, 96 h
Summary of the method: as §1

[3] = system: CHLA-10 Ewing sarcoma cell line; test: DIMSCAN in vitro testing, 96 h; assay type: cell-based; settings: for IC50: 96 h
Summary of the method: as §1

[4] = system: CHLA-136 neuroblastoma cell line; test: DIMSCAN in vitro testing, 96 h; assay type: cell-based; settings: for IC50: Neuroblastoma cell, 96 h
Summary of the method: as §1

[5] = system: SMS-KAN neuroblastoma cell line; test: DIMSCAN in vitro testing, 96 h; assay type: cell-based
[6] = system: SMS-LHN neuroblastoma cell line; test: DIMSCAN in vitro testing, 96 h; assay type: cell-based; settings: for IC50: Neuroblastoma cell, 96 h
Summary of the method: as §1

KT-10 Wilms xenograft = assay type: in vivo, mice
Summary of the method: (§2)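 Female CB17 scid mice bearing subcutaneous tumors, 10 per group. Dosed by oral gavage twice daily, 5 days weekly for 6 weeks, at 20.8, 10.4, 5.2 or 2.6 mg/kg, in 10% 2-hydroxypropyl-β-cyclodextrin/1% sodium bicarbonate. Event = quadrupled tumor volume; EFS by Kaplan–Meier, exact log-rank test. Per-mouse scores PD/SD/PR (≥50% regression)/CR (<0.10 cm3)/MCR; group median reported. PR, CR and MCR count as objective responses.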

[7] = system: Rh65 ALV Rhabdomyosarcoma xenograft; assay type: in vivo, mice
Summary of the method: as §2

[8] = system: NB-EBc1 Neuroblastoma xenograft; assay type: in vivo, mice
Summary of the method: as §2

[9] = system: ALL-2 ALL B-precursor xenograft; test: ALL xenograft; assay type: in vivo, mice
Summary of the method: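 Female NOD/scid mice inoculated intravenously with leukemia cells, 8 per group. Test compound suspended in 10% 2-hydroxypropyl-β-cyclodextrin/1% sodium bicarbonate in water. Given by oral gavage twice daily, 5 days weekly for 3 weeks, at 20.8, 10.4, 5.2 or 2.6 mg/kg. Blood %hCD45 of leukocytes tracked; event = hCD45 reaching 25%. EFS by Kaplan–Meier, exact log-rank vs controls. Median group response from individual scores.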

Aurora kinase A = settings: cited from earlier work

COc1cc(Nc2ncc3c(n2)-c2ccc(Cl)cc2C(c2c(F)cccc2OC)=NC3)ccc1C(=O)O [MLN8237]
IC50 ([1]; read-out: Absolute IC50): 39 nM
IC50 ([1]; read-out: Relative IC50): 34 nM
Ymin ([1]; TC-32, minimum T/C): 6.5%
IC50 ([2]; read-out: Absolute IC50): 102 nM
IC50 ([2]; read-out: Relative IC50): 100 nM
Ymin ([2]; TC-71, minimum T/C): 10.0%
IC50 ([3]; read-out: Absolute IC50): 60 nM
IC50 ([3]; read-out: Relative IC50): 56 nM
Ymin ([3]; CHLA-10, minimum T/C): 4.7%
Ymin ([4]; CHLA-136, minimum T/C): 10.4%
IC50 ([4]; read-out: Absolute IC50): 39 nM
IC50 ([4]; read-out: Relative IC50): 36 nM
IC50 ([5]; read-out: Absolute IC50): 34 nM
IC50 ([5]; read-out: Relative IC50): 32 nM
IC50 ([6]; read-out: Absolute IC50): 32 nM
IC50 ([6]; read-out: Relative IC50): 20 nM
Ymin ([6]; SMS-LHN, minimum T/C): 25.1%
EFS T/C (KT-10 Wilms xenograft; 2.6 mg/kg): 1.0
EFS activity (KT-10 Wilms xenograft; 2.6 mg/kg): Low
Estimate of median time to event (KT-10 Wilms xenograft; 2.6 mg/kg): 9.6 days
Median group response (KT-10 Wilms xenograft; 2.6 mg/kg): PD1 (if the TGD value ≤1.5, that mouse was considered PD1)
Response activity (KT-10 Wilms xenograft; 2.6 mg/kg): Low
Tumor volume T/C (KT-10 Wilms xenograft; 2.6 mg/kg): 0.84
Median RTV/hCD45 at end of study (KT-10 Wilms xenograft; 2.6 mg/kg): >4
EFS T/C (KT-10 Wilms xenograft; 5.2 mg/kg): 1.7
EFS activity (KT-10 Wilms xenograft; 5.2 mg/kg): Low
Estimate of median time to event (KT-10 Wilms xenograft; 5.2 mg/kg): 16.0 days
Median group response (KT-10 Wilms xenograft; 5.2 mg/kg): PD2 (if the TGD value >1.5, the mouse was considered PD2)
Response activity (KT-10 Wilms xenograft; 5.2 mg/kg): Int
Tumor volume T/C (KT-10 Wilms xenograft; 5.2 mg/kg): 0.71
Median RTV/hCD45 at end of study (KT-10 Wilms xenograft; 5.2 mg/kg): >4
EFS T/C (KT-10 Wilms xenograft; 10.4 mg/kg): 1.5
EFS activity (KT-10 Wilms xenograft; 10.4 mg/kg): Low
Estimate of median time to event (KT-10 Wilms xenograft; 10.4 mg/kg): 14.6 days
Median group response (KT-10 Wilms xenograft; 10.4 mg/kg): PD1 (if the TGD value ≤1.5, that mouse was considered PD1)
Response activity (KT-10 Wilms xenograft; 10.4 mg/kg): Low
Tumor volume T/C (KT-10 Wilms xenograft; 10.4 mg/kg): 0.53
Median RTV/hCD45 at end of study (KT-10 Wilms xenograft; 10.4 mg/kg): >4
EFS T/C (KT-10 Wilms xenograft; 20.8 mg/kg): >4.4
EFS activity (KT-10 Wilms xenograft; 20.8 mg/kg): High
Median group response (KT-10 Wilms xenograft; 20.8 mg/kg): MCR
Response activity (KT-10 Wilms xenograft; 20.8 mg/kg): High
Tumor volume T/C (KT-10 Wilms xenograft; 20.8 mg/kg): 0.35
Median RTV/hCD45 at end of study (KT-10 Wilms xenograft; 20.8 mg/kg): 0.0
EFS T/C ([7]; 2.6 mg/kg): 2.1
EFS activity ([7]; 2.6 mg/kg): Int
Estimate of median time to event ([7]; 2.6 mg/kg): 22.9 days
Median group response ([7]; 2.6 mg/kg): PD2 (if the TGD value >1.5, the mouse was considered PD2)
Response activity ([7]; 2.6 mg/kg): Int
Tumor volume T/C ([7]; 2.6 mg/kg): 0.31
Median RTV/hCD45 at end of study ([7]; 2.6 mg/kg): >4
EFS T/C ([7]; 5.2 mg/kg): 3.7
EFS activity ([7]; 5.2 mg/kg): Int
Estimate of median time to event ([7]; 5.2 mg/kg): 39.3 days
Median group response ([7]; 5.2 mg/kg): PD2 (if the TGD value >1.5, the mouse was considered PD2)
Response activity ([7]; 5.2 mg/kg): Int
Tumor volume T/C ([7]; 5.2 mg/kg): 0.19
Median RTV/hCD45 at end of study ([7]; 5.2 mg/kg): >4
EFS T/C ([7]; 10.4 mg/kg): >3.9
EFS activity ([7]; 10.4 mg/kg): Int
Median group response ([7]; 10.4 mg/kg): PD2 (if the TGD value >1.5, the mouse was considered PD2)
Response activity ([7]; 10.4 mg/kg): Int
Tumor volume T/C ([7]; 10.4 mg/kg): 0.11
Median RTV/hCD45 at end of study ([7]; 10.4 mg/kg): 3.2
EFS T/C ([7]; 20.8 mg/kg): >3.9
EFS activity ([7]; 20.8 mg/kg): High
Median group response ([7]; 20.8 mg/kg): MCR
Response activity ([7]; 20.8 mg/kg): High
Tumor volume T/C ([7]; 20.8 mg/kg): 0.01
Median RTV/hCD45 at end of study ([7]; 20.8 mg/kg): 0.0
EFS T/C ([8]; 2.6 mg/kg): 1.7
EFS activity ([8]; 2.6 mg/kg): Low
Estimate of median time to event ([8]; 2.6 mg/kg): 9.6 days
Median group response ([8]; 2.6 mg/kg): PD2 (if the TGD value >1.5, the mouse was considered PD2)
Response activity ([8]; 2.6 mg/kg): Int
Tumor volume T/C ([8]; 2.6 mg/kg): 0.57
Median RTV/hCD45 at end of study ([8]; 2.6 mg/kg): >4
EFS T/C ([8]; 5.2 mg/kg): 2.0
EFS activity ([8]; 5.2 mg/kg): Low
Estimate of median time to event ([8]; 5.2 mg/kg): 11.3 days
Median group response ([8]; 5.2 mg/kg): PD2 (if the TGD value >1.5, the mouse was considered PD2)
Response activity ([8]; 5.2 mg/kg): Int
Tumor volume T/C ([8]; 5.2 mg/kg): 0.44
Median RTV/hCD45 at end of study ([8]; 5.2 mg/kg): >4
EFS T/C ([8]; 10.4 mg/kg): 3.1
EFS activity ([8]; 10.4 mg/kg): Int
Estimate of median time to event ([8]; 10.4 mg/kg): 17.9 days
Median group response ([8]; 10.4 mg/kg): PD2 (if the TGD value >1.5, the mouse was considered PD2)
Response activity ([8]; 10.4 mg/kg): Int
Tumor volume T/C ([8]; 10.4 mg/kg): 0.22
Median RTV/hCD45 at end of study ([8]; 10.4 mg/kg): >4
EFS T/C ([8]; 20.8 mg/kg): >7.2
EFS activity ([8]; 20.8 mg/kg): High
Median group response ([8]; 20.8 mg/kg): MCR
Response activity ([8]; 20.8 mg/kg): High
Tumor volume T/C ([8]; 20.8 mg/kg): 0.15
Median RTV/hCD45 at end of study ([8]; 20.8 mg/kg): 0.3
EFS T/C ([9]; 2.6 mg/kg): 2.3
EFS activity ([9]; 2.6 mg/kg): Int
Estimate of median time to event ([9]; 2.6 mg/kg): 25.2 days
Median group response ([9]; 2.6 mg/kg): PD2 (if the TGD value >1.5, the mouse was considered PD2)
Response activity ([9]; 2.6 mg/kg): Int
Median RTV/hCD45 at end of study ([9]; 2.6 mg/kg): >25%
EFS T/C ([9]; 5.2 mg/kg): >3.8
EFS activity ([9]; 5.2 mg/kg): Int
Response activity ([9]; 5.2 mg/kg): High
Median RTV/hCD45 at end of study ([9]; 5.2 mg/kg): >25%
EFS T/C ([9]; 10.4 mg/kg): >3.8
EFS activity ([9]; 10.4 mg/kg): Int
Response activity ([9]; 10.4 mg/kg): High
Median RTV/hCD45 at end of study ([9]; 10.4 mg/kg): 3.1%
EFS T/C ([9]; 20.8 mg/kg): >3.8
EFS activity ([9]; 20.8 mg/kg): High
Median group response ([9]; 20.8 mg/kg): MCR
Response activity ([9]; 20.8 mg/kg): High
Median RTV/hCD45 at end of study ([9]; 20.8 mg/kg): 0.3%
specificity for Aurora kinase A inhibition versus Aurora kinase B (Aurora kinase A): 200 fold
